In data set [1] the test system is T-cell. In words: Antiinflammatory activity in mouse T cells assessed as inhibition of conA-induced induced T cell proliferation at 0.4 uM incubated for 48 hrs by CCK8 assay relative to control. Format: functional. A general note: Tetrazolium assays rely on reduction of a dye to a coloured formazan, in cell work by metabolically active cells.
Data set [2] relates to T-cell. The data set can be described thus: Growth inhibition of mouse T cells at 10 uM after 48 hrs by CCK8 assay. Format: cell-based. The method, boiled down: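 Unstimulated mouse splenic T cells exposed to compound at 10 µM. Growth read by CCK-8 absorbance; […]. Mean ± SD, three independent experiments.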
The nature of data set [3]: Intrinsic clearance in rat liver microsomes assessed as per mg of protein incubated for 10 mins followed by potassium phosphate buffer addition and measured after 5 to 60 mins by LC-MS/MS analysis. In kind it is ADME, Microsome. The note with it: read-out: CLH. The method, boiled down: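 Rat, dog, monkey or human liver microsomes pre-incubated with compound at 37 °C for 10 min; reaction started after pre-warming and stopped at 5, 15, 30, 60 min with chilled quench containing tolbutamide and labetalol. No-cofactor control in 100 mM potassium phosphate for 60 min. LC-MS/MS analysis; first-order fit: k = −slope, T1/2 = 0.693/k, CLint = k/microsomal protein concentration.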
Background: Liver microsomes are vesicles of endoplasmic reticulum, rich in cytochrome P450 enzymes.

Data set [4] is described as follows: Intrinsic hepatic clearance in human. In kind it is ADME. The procedure, abridged: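 Scaled from microsomal intrinsic clearance: CLint,in vitro × microsomal protein per g liver × liver weight per kg body weight.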
Data set [5] in a line: Cmax in Sprague-Dawley rat at 10 mg/kg, po administered via gavage measured at 0.833 hrs by LC-MS/MS analysis. Format: ADME, organism-based. Also on record: dose 10 mg/kg, route oral. The note with it: in vivo.
Data set [6] has as its system Mus musculus. In words: Protection against IMQ-induced dermatitis in C57 mouse model of psoriasis assessed as reduction in invasive erythema at 60 to 120 mg/kg, ig administered once daily starting from day 3 post IMQ-challenge and measured 2 days post-last dose of IMQ. In kind it is functional, organism-based. The procedure, abridged: (§1)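 C57 mice given 5% imiquimod cream on the back once daily for 7 days; intragastric dosing 60 or 120 mg/kg once daily from day 3 to end, n = 6 per group. Dorsal skin phenotype assessed by imaging.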

In data set [7] the test system is Mus musculus. The data set can be described thus: Protection against IMQ-induced dermatitis in C57 mouse model of psoriasis assessed as reduction in roughness at 60 to 120 mg/kg, ig administered once daily starting from day 3 post IMQ-challenge and measured 2 days post-last dose of IMQ. In kind it is functional, organism-based. The procedure, abridged:
as §1

In data set [8] the test system is Mus musculus. In words: Suppression of IMQ-induced psoriasis in C57 mouse assessed as reduction in macrophage infiltration in back skin tissue at 60 to 120 mg/kg, ig administered starting from day 3 post IMQ-challenge and measured 2 days post-last dose of IMQ by F4/80 immunofluorescence staining based assay. Format: functional, organism-based. The procedure, abridged:
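IMQ-induced C57 mice (5% cream 7 days; 60 or 120 mg/kg i.g. daily from day 3). Frozen back-skin sections, 6 µm, stained with F4/80 antibody, DAPI counterstain, and imaged by confocal microscopy. Significance by two-tailed t-test.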

Calls of active or inactive are those of the source. The rule behind the calls is not given here.

In general, inhibition refers to the drop in the measured response relative to a control, in per cent. The Cmax is the maximum level reached in the sampled fluid or tissue.

`CC(O)(C#Cc1ccc(N2CCOCC2)c(Nc2ncnc3[nH]ccc23)c1)c1nccs1` (racemic): the inhibition at 0.4 µM with T-cell [1] was found to be 36%. The Activity entry in the data set with T-cell [2] is listed as “Non-Toxic”. Moreover, the microsomal CLint in data set [3] came out at 45 µL/min/mg. In addition, the CLH in data set [4] is 30.6 mL/min/kg. The compound further came in with a Cmax in data set [5] of 772 ng/mL. In addition, the outcome with Mus musculus [6] and in the data set on Mus musculus [7] was Active. Besides, in the data set with Mus musculus [8], the inhibition result is “Active”.

Values taken from ChEMBL document CHEMBL4616671, “Identification of N-Phenyl-7H-pyrrolo[2,3-d]pyrimidin-4-amine Derivatives as Novel, Potent, and Selective NF-κB Inducing Kinase (NIK) Inhibitors for the Treatment of Psoriasis” (J Med Chem, 2020).
